Measured values as given in ChEMBL document CHEMBL4052804, “Design and synthesis of piperazine acetate podophyllotoxin ester derivatives targeting tubulin depolymerization as new anticancer agents” (Bioorg Med Chem Lett, 2017).
Active and inactive are the calls of the source. No cut-off for these calls is given here.

Assays:
MCF7 [1] = assay: Cell cycle arrest in human MCF7 cells assessed as accumulation at G2/M phase at 0.3 uM after 12 hrs by propidium iodide staining based flow cytometric method (reference value: 5.43 to 13.68%); assay type: functional
MCF7 [2] = assay: Induction of apoptosis in human MCF7 cells assessed as necrotic cells at 2 uM after 24 hrs by Annexin-V-FITC/propidium iodide staining based flow cytometric method (reference value: 2.35 to 2.49%); assay type: functional
MCF7 [3] = assay: Cytotoxicity against human MCF7 cells after 24 hrs by MTT assay; assay type: functional, cell-based; conditions: MCF7, 24 h
Procedure, shortened: (§1)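 In vitro antiproliferative screen by MTT assay against human MCF-7 breast, HeLa cervical, A549 lung adenocarcinoma and HepG-2 hepatoma cells. Output is the IC50.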

MCF7 [4] = assay: Induction of apoptosis in human MCF7 cells assessed as early apoptotic cells at 4 uM after 24 hrs by Annexin-V-FITC/propidium iodide staining based flow cytometric method (reference value: 2.36 to 2.86%); assay type: functional
MCF7 [5] = assay: Induction of apoptosis in human MCF7 cells assessed as necrotic cells at 4 uM after 24 hrs by Annexin-V-FITC/propidium iodide staining based flow cytometric method (reference value: 2.35 to 2.49%); assay type: functional
MCF7 [6] = assay: Cell cycle arrest in human MCF7 cells assessed as accumulation at S phase at 0.9 uM after 12 hrs by propidium iodide staining based flow cytometric method (reference value: 27.63 to 32.34%); assay type: functional
MCF7 [7] = assay: Induction of apoptosis in human MCF7 cells assessed as viable cells at 12 uM after 24 hrs by Annexin-V-FITC/propidium iodide staining based flow cytometric method (reference value: 91.6 to 92.7%); assay type: functional; conditions: MCF7, 24 h, read-out: Activity
MCF7 [8] = assay: Induction of apoptosis in human MCF7 cells assessed as late apoptotic cells at 2 uM after 24 hrs by Annexin-V-FITC/propidium iodide staining based flow cytometric method (reference value: 2 to 3.7%); assay type: functional
MCF7 [9] = assay: Cell cycle arrest in human MCF7 cells assessed as accumulation at S phase at 0.3 uM after 12 hrs by propidium iodide staining based flow cytometric method (reference value: 27.63 to 32.34%); assay type: functional
MCF7 [10] = assay: Cell cycle arrest in human MCF7 cells assessed as accumulation at S phase at 0.6 uM after 16 hrs by propidium iodide staining based flow cytometric method (reference value: 29.55 to 32.22%); assay type: functional
MCF7 [11] = assay: Induction of apoptosis in human MCF7 cells assessed as necrotic cells at 8 uM after 24 hrs by Annexin-V-FITC/propidium iodide staining based flow cytometric method (reference value: 2.35 to 2.49%); assay type: functional
MCF7 [12] = assay: Induction of apoptosis in human MCF7 cells assessed as early apoptotic cells at 12 uM after 24 hrs by Annexin-V-FITC/propidium iodide staining based flow cytometric method (reference value: 2.36 to 2.86%); assay type: functional
L02 = assay: Cytotoxicity against human L02 cells after 24 hrs by MTT assay; assay type: cell-based; conditions: L02, 24 h
Procedure, shortened: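 Normal human liver L02 cells were tested at multiple concentrations in an MTT assay. Output is the median cytotoxic concentration (CC50).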

MCF7 [13] = assay: Induction of apoptosis in human MCF7 cells assessed as early apoptotic cells at 2 uM after 24 hrs by Annexin-V-FITC/propidium iodide staining based flow cytometric method (reference value: 2.36 to 2.86%); assay type: functional
MCF7 [14] = assay: Cell cycle arrest in human MCF7 cells assessed as accumulation at G1 phase at 0.9 uM after 12 hrs by propidium iodide staining based flow cytometric method (reference value: 58.69 to 62.23%); assay type: functional
MCF7 [15] = assay: Induction of apoptosis in human MCF7 cells assessed as late apoptotic cells at 8 uM after 24 hrs by Annexin-V-FITC/propidium iodide staining based flow cytometric method (reference value: 2 to 3.7%); assay type: functional
MCF7 [16] = assay: Cell cycle arrest in human MCF7 cells assessed as accumulation at S phase at 0.6 uM after 4 hrs by propidium iodide staining based flow cytometric method (reference value: 29.55 to 32.22%); assay type: functional
MCF7 [17] = assay: Cell cycle arrest in human MCF7 cells assessed as accumulation at G2/M phase at 0.9 uM after 12 hrs by propidium iodide staining based flow cytometric method (reference value: 5.43 to 13.68%); assay type: functional
MCF7 [18] = assay: Induction of apoptosis in human MCF7 cells assessed as viable cells at 8 uM after 24 hrs by Annexin-V-FITC/propidium iodide staining based flow cytometric method (reference value: 91.6 to 92.7%); assay type: functional; conditions: MCF7, 24 h, read-out: Activity
MCF7 [19] = assay: Induction of apoptosis in human MCF7 cells assessed as necrotic cells at 12 uM after 24 hrs by Annexin-V-FITC/propidium iodide staining based flow cytometric method (reference value: 2.35 to 2.49%); assay type: functional
HepG2 = assay: Cytotoxicity against human HepG2 cells after 24 hrs by MTT assay; assay type: functional, cell-based; conditions: HepG2, 24 h; procedure, shortened: as §1
MCF7 [20] = assay: Cell cycle arrest in human MCF7 cells assessed as accumulation at G1 phase at 0.6 uM after 16 hrs by propidium iodide staining based flow cytometric method (reference value: 60.19 to 60.87%); assay type: functional
MCF7 [21] = assay: Cell cycle arrest in human MCF7 cells assessed as accumulation at G2/M phase at 0.6 uM after 16 hrs by propidium iodide staining based flow cytometric method (reference value: 7.59 to 9.58%); assay type: functional
MCF7 [22] = assay: Cell cycle arrest in human MCF7 cells assessed as accumulation at G2/M phase at 0.6 uM after 12 hrs by propidium iodide staining based flow cytometric method (reference value: 5.43 to 13.68%); assay type: functional
HeLa = assay: Cytotoxicity against human HeLa cells after 24 hrs by MTT assay; assay type: functional, cell-based; procedure, shortened: as §1
MCF7 [23] = assay: Cell cycle arrest in human MCF7 cells assessed as accumulation at G1 phase at 0.6 uM after 12 hrs by propidium iodide staining based flow cytometric method (reference value: 58.69 to 62.23%); assay type: functional
MCF7 [24] = assay: Cell cycle arrest in human MCF7 cells assessed as accumulation at S phase at 0.6 uM after 12 hrs by propidium iodide staining based flow cytometric method (reference value: 27.63 to 32.34%); assay type: functional
A549 = assay: Cytotoxicity against human A549 cells after 24 hrs by MTT assay; assay type: functional, cell-based; conditions: A549, 24 h; procedure, shortened: as §1
MCF7 [25] = assay: Cell cycle arrest in human MCF7 cells assessed as accumulation at G2/M phase at 0.6 uM after 4 hrs by propidium iodide staining based flow cytometric method (reference value: 7.59 to 9.58%); assay type: functional
MCF7 [26] = assay: Induction of apoptosis in human MCF7 cells assessed as viable cells at 4 uM after 24 hrs by Annexin-V-FITC/propidium iodide staining based flow cytometric method (reference value: 91.6 to 92.7%); assay type: functional; conditions: MCF7, 24 h, read-out: Activity
MCF7 [27] = assay: Cell cycle arrest in human MCF7 cells assessed as accumulation at G1 phase at 0.6 uM after 8 hrs by propidium iodide staining based flow cytometric method (reference value: 60.19 to 60.87%); assay type: functional
MCF7 [28] = assay: Cell cycle arrest in human MCF7 cells assessed as accumulation at G1 phase at 0.3 uM after 12 hrs by propidium iodide staining based flow cytometric method (reference value: 58.69 to 62.23%); assay type: functional
MCF7 [29] = assay: Induction of apoptosis in human MCF7 cells assessed as late apoptotic cells at 12 uM after 24 hrs by Annexin-V-FITC/propidium iodide staining based flow cytometric method (reference value: 2 to 3.7%); assay type: functional
MCF7 [30] = assay: Induction of apoptosis in human MCF7 cells assessed as viable cells at 2 uM after 24 hrs by Annexin-V-FITC/propidium iodide staining based flow cytometric method (reference value: 91.6 to 92.7%); assay type: functional; conditions: MCF7, 24 h, read-out: Activity
MCF7 [31] = assay: Cell cycle arrest in human MCF7 cells assessed as accumulation at G2/M phase at 0.6 uM after 8 hrs by propidium iodide staining based flow cytometric method (reference value: 7.59 to 9.58%); assay type: functional
MCF7 [32] = assay: Induction of apoptosis in human MCF7 cells assessed as early apoptotic cells at 8 uM after 24 hrs by Annexin-V-FITC/propidium iodide staining based flow cytometric method (reference value: 2.36 to 2.86%); assay type: functional
MCF7 [33] = assay: Cell cycle arrest in human MCF7 cells assessed as accumulation at G1 phase at 0.6 uM after 4 hrs by propidium iodide staining based flow cytometric method (reference value: 60.19 to 60.87%); assay type: functional
MCF7 [34] = assay: Cell cycle arrest in human MCF7 cells assessed as accumulation at S phase at 0.6 uM after 8 hrs by propidium iodide staining based flow cytometric method (reference value: 29.55 to 32.22%); assay type: functional
MCF7 [35] = assay: Induction of apoptosis in human MCF7 cells assessed as late apoptotic cells at 4 uM after 24 hrs by Annexin-V-FITC/propidium iodide staining based flow cytometric method (reference value: 2 to 3.7%); assay type: functional
Homo sapiens = species: Homo sapiens; assay: Induction of tubulin depolymerization in human MCF7 cells at 1 uM after 12 hrs by DAPI staining based confocal microscopic analysis; assay type: cell-based

## COc1cc([C@@H]2c3cc4c(cc3[C@H](O)[C@H]3COC(=O)[C@H]23)OCO4)cc(OC)c1OC [PODOFILOX]
MCF7 [1]
  Activity: 29.49%
MCF7 [2]
  Activity: 1.69%
MCF7 [3]
  IC50: 7.13 µM
MCF7 [4]
  Activity: 7.87%
MCF7 [5]
  Activity: 2.34%
MCF7 [6]
  Activity: 19.79%
MCF7 [7]
  viability at 12 µM: 62.8%
MCF7 [8]
  Activity: 8.61%
MCF7 [9]
  Activity: 30.34%
MCF7 [10]
  Activity: 26.78%
MCF7 [11]
  Activity: 4.65%
MCF7 [12]
  Activity: 13.4%
L02
  IC50: 3.72 µM
MCF7 [13]
  Activity: 5.5%
MCF7 [14]
  Activity: 8.17%
MCF7 [15]
  Activity: 12.4%
MCF7 [16]
  Activity: 29.63%
MCF7 [17]
  Activity: 72.04%
MCF7 [18]
  viability at 8 µM: 72.9%
MCF7 [19]
  Activity: 6.65%
HepG2
  IC50: 5.81 µM
MCF7 [20]
  Activity: 11.02%
MCF7 [21]
  Activity: 62.2%
MCF7 [22]
  Activity: 45.4 - 47.67%
HeLa
  IC50: 7.45 µM
MCF7 [23]
  Activity: 20.81 - 27.26%
MCF7 [24]
  Activity: 27.34 - 31.52%
A549
  IC50: 9.34 µM
MCF7 [25]
  Activity: 22.4%
MCF7 [26]
  viability at 4 µM: 79.4%
MCF7 [27]
  Activity: 37.52%
MCF7 [28]
  Activity: 40.17%
MCF7 [29]
  Activity: 17.4%
MCF7 [30]
  viability at 2 µM: 84.2%
MCF7 [31]
  Activity: 30.75%
MCF7 [32]
  Activity: 10.1%
MCF7 [33]
  Activity: 47.97%
MCF7 [34]
  Activity: 31.73%
MCF7 [35]
  Activity: 10.5%

## CC(=O)O[C@H]1C(=O)[C@@]2(C)[C@H]([C@H](OC(=O)c3ccccc3)[C@]3(O)C[C@H](OC(=O)[C@H](O)[C@@H](NC(=O)c4ccccc4)c4ccccc4)C(C)=C1C3(C)C)[C@]1(OC(C)=O)CO[C@@H]1C[C@@H]2O
Homo sapiens
  Activity: inactive

## COc1cc2c(c(OC)c1OC)-c1ccc(OC)c(=O)cc1[C@@H](NC(C)=O)CC2
Homo sapiens
  Activity: Active

## COc1cc([C@@H]2c3cc4c(cc3[C@H](OC(=O)CN3CCN(c5ccccc5F)CC3)[C@H]3COC(=O)[C@H]23)OCO4)cc(OC)c1OC
MCF7 [3]
  IC50: 11.7 µM
L02
  IC50: > 100 µM
HepG2
  IC50: 15.4 µM
HeLa
  IC50: 18 µM
A549
  IC50: 9.8 µM

## COc1cc([C@@H]2c3cc4c(cc3[C@H](OC(=O)CN3CCN(c5ccccc5Cl)CC3)[C@H]3COC(=O)[C@H]23)OCO4)cc(OC)c1OC
MCF7 [3]
  IC50: 9.98 µM
L02
  IC50: > 100 µM
HepG2
  IC50: 17.7 µM
HeLa
  IC50: 11.3 µM
A549
  IC50: 8.47 µM
